Reference: ChEMBL document CHEMBL3616442, “Unconventional Knoevenagel-type indoles: Synthesis and cell-based studies for the identification of pro-apoptotic agents” (Eur J Med Chem, 2015)

Experiments:
[1] = tested on: HL-60(TB); test: Growth inhibition of human HL-60(TB) cells after 48 hrs by sulforhodamine B assay; type: functional; details: HL-60, 48 h
In short: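 NCI 60-cell-line screen, HL-60(TB) included. Compound given at five 10-fold dilutions from 10^-4 to 10^-8 M. Cells exposed for the last 48 h of a 72 h incubation. Growth or viability estimated by sulforhodamine B protein assay. GI50 is the concentration giving 50% growth inhibition. Values outside the tested range are reported as greater or less than the highest or lowest concentration.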

[2] = tested on: MDA-MB-231; test: Growth inhibition of human MDA-MB-231 cells after 48 hrs by sulforhodamine B assay; type: functional; details: MDA-MB-231, 48 h
In short: (§1)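 NCI 60-cell-line screen. Compounds tested at five 10-fold dilutions from 10^-4 to 10^-8 M. Cells exposed for the last 48 h of a 72 h incubation, growth estimated by sulforhodamine B protein assay. GI50 is the concentration giving 50% growth inhibition. Values beyond the tested range are expressed as greater or lesser than the extreme concentration.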

[3] = tested on: NCI-H23; test: Growth inhibition of human NCI-H23 cells after 48 hrs by sulforhodamine B assay; type: functional; details: NCI-H23, 48 h; in short: as §1
[4] = tested on: SN12C; test: Growth inhibition of human SN12C cells after 48 hrs by sulforhodamine B assay; type: functional
[5] = tested on: MT4; test: Antiproliferative activity against human MT4 cells after 96 hrs by MTT assay; type: functional, cell-based; details: MT4, 96 h
In short: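 Exponentially growing MT-4 cells (CD4+ human T-cells carrying integrated HTLV-1 genome), seeded at 1×10^5 cells/mL in RPMI-1640 with 10% FCS and antibiotics. Serial dilutions of compound (DMSO stock 100 mM, diluted in medium), 37 °C, 5% CO₂, 96 h. Viability read by MTT. 50% inhibition versus untreated controls by linear regression. Mean ± SD of three independent determinations.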

[6] = tested on: U-251; test: Growth inhibition of human U251 cells after 48 hrs by sulforhodamine B assay; type: functional; details: U-251, 48 h
[7] = tested on: OVCAR-4; test: Growth inhibition of human OVCAR4 cells after 48 hrs by sulforhodamine B assay; type: functional; details: OVCAR-4, 48 h; in short: as §1
[8] = tested on: ACHN; test: Growth inhibition of human ACHN cells after 48 hrs by sulforhodamine B assay; type: functional; in short: as §1
[9] = tested on: CCRF-CEM; test: Growth inhibition of human CCRF-CEM cells after 48 hrs by sulforhodamine B assay; type: functional; in short: as §1
[10] = tested on: SW-620; test: Growth inhibition of human SW620 cells after 48 hrs by sulforhodamine B assay; type: functional; details: SW-620, 48 h
[11] = tested on: KM12; test: Growth inhibition of human KM12 cells after 48 hrs by sulforhodamine B assay; type: functional; details: KM12, 48 h; in short: as §1
[12] = tested on: HCT-15; test: Growth inhibition of human HCT15 cells after 48 hrs by sulforhodamine B assay; type: functional; details: HCT-15, 48 h; in short: as §1
[13] = tested on: MDA-MB-435; test: Growth inhibition of human MDA-MB-435 cells after 48 hrs by sulforhodamine B assay; type: functional; details: MDA-MB-435, 48 h; in short: as §1
[14] = tested on: HCT-116; test: Growth inhibition of human HCT116 cells after 48 hrs by sulforhodamine B assay; type: functional; details: HCT-116, 48 h; in short: as §1
[15] = tested on: SK-OV-3; test: Growth inhibition of human SKOV3 cells after 48 hrs by sulforhodamine B assay; type: functional; details: SK-OV-3, 48 h

| Compound | GI50 [1] | GI50 [2] | GI50 [3] | GI50 [4] | EC50 [5] | GI50 [6] | GI50 [7] | GI50 [8] | GI50 [9] | GI50 [10] | GI50 [11] | GI50 [12] | GI50 [13] | GI50 [14] | GI50 [15] |
| --- | --- | --- | --- | --- | --- | --- | --- | --- | --- | --- | --- | --- | --- | --- | --- |
| CCOC(=O)C(=Cc1c(-c2ccccc2)[nH]c2ccccc12)C(=O)OCC | 4400 nM | 5.8 µM | 2.9 µM | 5.1 µM | 2300 nM | 4.9 µM | 10.5 µM | 4.4 µM | 2600 nM | 5600 nM | 3500 nM | 4100 nM | 3400 nM | 4.3 µM | 13.6 µM |
| COc1ccc2[nH]c(-c3ccccc3)c(C=C(C#N)C#N)c2c1 | 2500 nM | 3.8 µM | 4.1 µM | 4.7 µM | 1000 nM | 3.5 µM | 5.4 µM | 7.4 µM | 3400 nM | 3600 nM | 3500 nM | 3200 nM | 607 nM | 4.4 µM | 4.8 µM |
| N#C/C(=C\c1c(-c2ccccc2)[nH]c2ccccc12)S(=O)(=O)c1ccccc1 | 1800 nM | 3.8 µM | 4.7 µM | 5.2 µM | 400 nM | 2.6 µM | 5.5 µM | 7 µM | 2600 nM | 570 nM | 652 nM | 1100 nM | 288 nM | 2 µM | 6.8 µM |
| COC(=O)/C(=C\c1c(-c2ccccc2)[nH]c2ccccc12)S(C)(=O)=O | 3400 nM | 2.4 µM | 8 µM | 3.1 µM | 400 nM | 3.6 µM | 6.2 µM | 9.2 µM | 7600 nM | 2900 nM | 1500 nM | 2400 nM | 671 nM | 4.2 µM | 12.1 µM |
| N#CC(C#N)=Cc1c(-c2ccccc2)[nH]c2ccccc12 | 1800 nM | 1.8 µM | 4.7 µM | 6.8 µM | 400 nM | 1.2 µM | 5.2 µM | 7.3 µM | 2400 nM | 539 nM | 684 nM | 971 nM | 246 nM | 2.3 µM | 6 µM |
| CC(=O)/C(=C\c1c(-c2ccccc2)[nH]c2ccccc12)S(=O)(=O)c1ccccc1 | 1700 nM | 1.7 µM | 1.6 µM | 1.9 µM | 400 nM | 1.2 µM | 3.7 µM | 1.8 µM | 1400 nM | 778 nM | 1000 nM | 836 nM | 295 nM | 0.754 µM | 2.9 µM |
